Measurements as given in ChEMBL document CHEMBL1146231, “Novel semisynthetic derivative of antibiotic Eremomycin active against drug-resistant gram-positive pathogens including Bacillus anthracis” (J Med Chem, 2007).
≈ marks a conversion by molar mass, not a printed value. Calls of active or inactive are those of the source. The rule behind the calls is not given here.

Key:
[1] = tested on: Enterococcus faecium; test: Antimicrobial activity against vancomycin-susceptible Enterococcus faecium 568 isolate; format: functional
Summary of the method: (§1)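 MICs were run by broth microdilution as recommended by NCCLS, in cation-adjusted Mueller-Hinton broth. Compound was serially diluted 2-fold, over a final range of 64 to 0.03 µg/mL after inoculation.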

[2] = tested on: Enterococcus faecalis; test: Antimicrobial activity against vancomycin-resistant Enterococcus faecalis 560 isolate; format: functional; summary of the method: as §1
[3] = tested on: Enterococcus faecium; test: Antimicrobial activity against vancomycin-resistant Enterococcus faecium 569 isolate; format: functional; summary of the method: as §1
[4] = tested on: Staphylococcus aureus; test: Antimicrobial activity against glycopeptide intermediate resistant Staphylococcus aureus 3798 isolate; format: functional; summary of the method: as §1
[5] = tested on: Staphylococcus haemolyticus; test: Antimicrobial activity against Staphylococcus haemolyticus 602 isolate; format: functional; summary of the method: as §1
[6] = tested on: Staphylococcus aureus; test: Antimicrobial activity against glycopeptide intermediate resistant Staphylococcus aureus 3793 isolate; format: functional; summary of the method: as §1
[7] = tested on: Enterococcus faecalis; test: Antimicrobial activity against vancomycin-susceptible Enterococcus faecalis 559 isolate; format: functional; summary of the method: as §1
[8] = tested on: Staphylococcus epidermidis; test: Antimicrobial activity against Staphylococcus epidermidis 533 isolate; format: functional; summary of the method: as §1
[9] = tested on: Enterococcus faecalis; test: Antimicrobial activity against vancomycin-resistant Enterococcus faecalis Enfa_vre-2 isolate; format: functional; summary of the method: as §1
[10] = tested on: Mus musculus; test: Survival of BALB/c mouse pulmonary challenged with Bacillus anthracis at 3 mg/kg; format: functional
[11] = tested on: Bacillus anthracis; test: Antimicrobial activity against Bacillus anthracis HH105-5 isolate; format: functional
[12] = tested on: Streptococcus pyogenes; test: Antimicrobial activity against Streptococcus pyogenes Stpy_8668 isolate; format: functional
[13] = tested on: Enterococcus faecalis; test: Antimicrobial activity against vancomycin-resistant Enterococcus faecalis Enfa_t29862 isolate; format: functional; summary of the method: as §1
[14] = tested on: Bacillus anthracis; test: Antimicrobial activity against Bacillus anthracis Ames; format: functional
[15] = tested on: Staphylococcus aureus; test: Antimicrobial activity against methicillin-resistant Staphylococcus aureus Stau_HIP5827 isolate; format: functional; summary of the method: as §1
[16] = tested on: Bacillus anthracis; test: Antimicrobial activity against Bacillus anthracis HH113-6R isolate; format: functional
[17] = tested on: Mus musculus; test: Survival of BALB/c mouse pulmonary challenged with Bacillus anthracis at 1 mg/kg; format: functional
[18] = tested on: Staphylococcus aureus; test: Antimicrobial activity against methicillin-resistant Staphylococcus aureus Stau_b11386 isolate; format: functional; summary of the method: as §1
[19] = tested on: Mus musculus; test: Survival of pulmonary anthrax BALB/c mouse model infected with Bacillus anthracis Ames at 30 mg/kg, sc twice daily for 6 days; format: functional; details: 144 h, route subcutaneous
[20] = tested on: Staphylococcus aureus; test: Antimicrobial activity against methicillin-resistant Staphylococcus Stau_33591 isolate; format: functional; summary of the method: as §1
[21] = tested on: Enterococcus faecalis; test: Antimicrobial activity against vancomycin-susceptible Enterococcus faecalis Enfa_29212 isolate; format: functional; summary of the method: as §1
[22] = tested on: Staphylococcus aureus; test: Antimicrobial activity against methicillin-resistant Staphylococcus aureus Stau_29213 isolate; format: functional; summary of the method: as §1
[23] = tested on: Bacillus anthracis; test: Antimicrobial activity against Bacillus anthracis HH105-5R isolate; format: functional
[24] = tested on: Bacillus anthracis; test: Antimicrobial activity against Bacillus anthracis HH105-6 isolate; format: functional
[25] = tested on: Mus musculus; test: Survival of pulmonary anthrax BALB/c mouse model infected with Bacillus anthracis Ames at 100 mg/kg, sc after 6 days; format: functional; details: 144 h, route subcutaneous
[26] = tested on: Mus musculus; test: Survival of pulmonary anthrax BALB/c mouse model infected with Bacillus anthracis Ames at 30 mg/kg, sc after 6 days; format: functional; details: 144 h, route subcutaneous
[27] = tested on: Staphylococcus aureus; test: Antimicrobial activity against methicillin-resistant Staphylococcus aureus Stau_Mu50-HIP5406 isolate; format: functional; summary of the method: as §1
[28] = species on record: Mus musculus; test: Effect on survival of BALB/c mouse infected with Staphylococcus aureus PGO#172; format: functional
Summary of the method: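 Mice received a lethal dose of S. aureus PGO#172 (ATCC#29213) by intraperitoneal injection. They were treated with an iv bolus at 1, 5, 10, 25 or 50 mg/kg, in groups of five. Mortality was the endpoint, and ED50 was derived from the dose-response.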

[29] = tested on: Escherichia coli; test: Antimicrobial activity against Escherichia coli Esco_25922 isolate; format: functional
[30] = tested on: Mus musculus; test: Survival of pulmonary anthrax BALB/c mouse model infected with Bacillus anthracis Ames at 10 mg/kg, sc after 6 days; format: functional; details: 144 h, route subcutaneous
[31] = tested on: Mus musculus; test: Survival of BALB/c mouse pulmonary challenged with Bacillus anthracis at 0.3 mg/kg; format: functional
[32] = tested on: Bacillus anthracis; test: Antimicrobial activity against Bacillus anthracis HHT105-5R isolate; format: functional
[33] = tested on: Mus musculus; test: Survival of BALB/c mouse pulmonary challenged with Bacillus anthracis at 10 mg/kg; format: functional
[34] = tested on: Mus musculus; test: Protection against pulmonary anthrax BALB/c mouse model infected with Bacillus anthracis at 135 mg/kg, po after 6 days; format: functional; details: 144 h
[35] = tested on: Mus musculus; test: Survival of BALB/c mouse pulmonary challenged with Bacillus anthracis at 114 mg/kg, po; format: functional
[36] = tested on: Bacillus anthracis; test: Protection against Bacillus anthracis challenged BALB/c mouse at 106 mg/kg, iv after 3 days; format: functional, organism-based; design: dose 106 mg/kg

SMILES	MIC [1]	MIC [2]	MIC [3]	MIC [4]	MIC [5]	MIC [6]	MIC [7]	MIC [8]	MIC [11]	MIC [16]	MIC [23]	MIC [24]	survival at 30 mg/kg [26]	MIC [32]	also measured
CN[C@H](CC(C)C)C(=O)N[C@H]1C(=O)N[C@@H](CC(N)=O)C(=O)N[C@H]2C(=O)N[C@H]3C(=O)N[C@H](C(=O)N[C@H](C(=O)NC(C)C4C5CC6CC(C5)CC4C6)c4cc(O)cc(O)c4-c4cc3ccc4O)[C@H](O[C@@H]3C[C@@](C)(N)[C@H](O)[C@@H](C)O3)c3ccc(cc3)Oc3cc2cc(c3O[C@H]2O[C@@H](CO)[C@H](O)[C@@H](O)[C@@H]2O[C@H]2C[C@](C)(N)[C@@H](O)[C@H](C)O2)Oc2ccc(cc2Cl)[C@H]1O (stereo partly specified)	0.5 µg/mL (≈ 0.291 µM)	16 µg/mL (≈ 9.31 µM)	16 µg/mL (≈ 9.31 µM)	2 µg/mL (≈ 1.16 µM)	1 µg/mL (≈ 0.582 µM)	4 µg/mL (≈ 2.33 µM)	1 µg/mL (≈ 0.582 µM)	0.5 µg/mL (≈ 0.291 µM)							
CN[C@H](CC(C)C)C(=O)N[C@H]1C(=O)N[C@@H](CC(N)=O)C(=O)N[C@H]2C(=O)N[C@H]3C(=O)N[C@H](C(=O)N[C@H](C(=O)O)c4cc(O)cc(O)c4-c4cc3ccc4O)[C@H](O[C@@H]3C[C@@](C)(N)[C@H](O)[C@@H](C)O3)c3ccc(cc3)Oc3cc2cc(c3O[C@H]2O[C@@H](CO)[C@H](O)[C@@H](O)[C@@H]2O[C@H]2C[C@](C)(N)[C@@H](O)[C@H](C)O2)Oc2ccc(cc2Cl)[C@H]1O [EREMOMYCIN]	0.5 µg/mL (≈ 0.321 µM)	> 128 µg/mL	> 128 µg/mL	8 µg/mL (≈ 5.13 µM)	0.25 µg/mL (≈ 0.16 µM)	8 µg/mL (≈ 5.13 µM)	0.5 µg/mL (≈ 0.321 µM)	0.25 µg/mL (≈ 0.16 µM)							
CN[C@H](CC(C)C)C(=O)N[C@H]1C(=O)N[C@@H](CC(N)=O)C(=O)N[C@H]2C(=O)N[C@H]3C(=O)N[C@H](C(=O)N[C@H](C(=O)NC4C5CC6CC(C5)CC4C6)c4cc(O)cc(O)c4-c4cc3ccc4O)[C@H](O[C@@H]3C[C@@](C)(N)[C@H](O)[C@@H](C)O3)c3ccc(cc3)Oc3cc2cc(c3O[C@H]2O[C@@H](CO)[C@H](O)[C@@H](O)[C@@H]2O[C@H]2C[C@](C)(N)[C@@H](O)[C@H](C)O2)Oc2ccc(cc2Cl)[C@H]1O (stereo partly specified)	1 µg/mL (≈ 0.591 µM)	16 µg/mL (≈ 9.46 µM)	16 µg/mL (≈ 9.46 µM)	2 µg/mL (≈ 1.18 µM)	1 µg/mL (≈ 0.591 µM)	2 µg/mL (≈ 1.18 µM)	1 µg/mL (≈ 0.591 µM)	0.5 µg/mL (≈ 0.296 µM)							
CN[C@H](CC(C)C)C(=O)N[C@H]1C(=O)N[C@@H](CC(N)=O)C(=O)N[C@H]2C(=O)N[C@H]3C(=O)N[C@H](C(=O)N[C@H](C(=O)NC45CC6CC(CC(C6)C4)C5)c4cc(O)cc(O)c4-c4cc3ccc4O)[C@H](O[C@@H]3C[C@@](C)(N)[C@H](O)[C@@H](C)O3)c3ccc(cc3)Oc3cc2cc(c3O[C@H]2O[C@@H](CO)[C@H](O)[C@@H](O)[C@@H]2O[C@H]2C[C@](C)(N)[C@@H](O)[C@H](C)O2)Oc2ccc(cc2Cl)[C@H]1O	0.5 µg/mL (≈ 0.296 µM)	8 µg/mL (≈ 4.73 µM)	4 µg/mL (≈ 2.37 µM)	2 µg/mL (≈ 1.18 µM)	0.25 µg/mL (≈ 0.148 µM)	1 µg/mL (≈ 0.591 µM)	0.5 µg/mL (≈ 0.296 µM)	0.25 µg/mL (≈ 0.148 µM)	0.5 µg/mL (≈ 0.296 µM)	0.5 µg/mL (≈ 0.296 µM)	0.25 µg/mL (≈ 0.148 µM)	0.5 µg/mL (≈ 0.296 µM)	88%	0.25 µg/mL (≈ 0.148 µM)	MIC [9]: 12.5 µg/mL (≈ 7.39 µM); survival at 3 mg/kg [10]: 62.5%; MIC [12]: 0.2 µg/mL (≈ 0.118 µM); MIC [13]: 6.25 µg/mL (≈ 3.7 µM); MIC [14]: 0.5 µg/mL (≈ 0.296 µM); MIC [15]: 1.56 µg/mL (≈ 0.922 µM); survival at 1 mg/kg [17]: 50%; MIC [18]: 0.78 µg/mL (≈ 0.461 µM); survival at 30 mg/kg [19]: 86%; MIC [20]: 0.78 µg/mL (≈ 0.461 µM); MIC [21]: 0.4 µg/mL (≈ 0.237 µM); MIC [22]: 0.78 µg/mL (≈ 0.461 µM); survival at 100 mg/kg [25]: 100%; MIC [27]: 0.4 µg/mL (≈ 0.237 µM); ED50 [28]: 20.4 mg/kg; MIC [29]: > 50 µg/mL; survival at 10 mg/kg [30]: 88%; survival at 0.3 mg/kg [31]: 12.5%; survival at 10 mg/kg [33]: 85.7%
O=C(O)c1cn(C2CC2)c2cc(N3CCNCC3)c(F)cc2c1=O [CIPROFLOXACIN]									8 µg/mL (≈ 24.1 µM)	4 µg/mL (≈ 12.1 µM)	4 µg/mL (≈ 12.1 µM)	32 µg/mL (≈ 96.6 µM)	75%	8 µg/mL (≈ 24.1 µM)	survival at 135 mg/kg [34]: 75%; survival at 114 mg/kg [35]: 87.5%; Activity [36]: Active
